ChEMBL document CHEMBL5543163, “Druglike, 18F-labeled PET Tracers Targeting Fibroblast Activation Protein” (J Med Chem, 2024)
Blank lines part the entries; values can stand above or below the molecule they belong to.

What was measured:
Dipeptidyl peptidase 4 = Dipeptidyl peptidase 4 (Homo sapiens, UniProt P27487); assay: Inhibition of DPP4 (unknown origin) using Ala-Pro-paranitroanilide as chromogenic substrate preincubated for 15 mins followed by substrate addition and measured after 15 mins
Dipeptidyl peptidase 9 = Dipeptidyl peptidase 9 (Homo sapiens, UniProt Q86TI2); assay: Inhibition of DPP9 (unknown origin) using Ala-Pro-paranitroanilide as chromogenic substrate preincubated for 15 mins followed by substrate addition and measured after 15 mins
Sequence of Dipeptidyl peptidase 9 (Q86TI2 whole entry): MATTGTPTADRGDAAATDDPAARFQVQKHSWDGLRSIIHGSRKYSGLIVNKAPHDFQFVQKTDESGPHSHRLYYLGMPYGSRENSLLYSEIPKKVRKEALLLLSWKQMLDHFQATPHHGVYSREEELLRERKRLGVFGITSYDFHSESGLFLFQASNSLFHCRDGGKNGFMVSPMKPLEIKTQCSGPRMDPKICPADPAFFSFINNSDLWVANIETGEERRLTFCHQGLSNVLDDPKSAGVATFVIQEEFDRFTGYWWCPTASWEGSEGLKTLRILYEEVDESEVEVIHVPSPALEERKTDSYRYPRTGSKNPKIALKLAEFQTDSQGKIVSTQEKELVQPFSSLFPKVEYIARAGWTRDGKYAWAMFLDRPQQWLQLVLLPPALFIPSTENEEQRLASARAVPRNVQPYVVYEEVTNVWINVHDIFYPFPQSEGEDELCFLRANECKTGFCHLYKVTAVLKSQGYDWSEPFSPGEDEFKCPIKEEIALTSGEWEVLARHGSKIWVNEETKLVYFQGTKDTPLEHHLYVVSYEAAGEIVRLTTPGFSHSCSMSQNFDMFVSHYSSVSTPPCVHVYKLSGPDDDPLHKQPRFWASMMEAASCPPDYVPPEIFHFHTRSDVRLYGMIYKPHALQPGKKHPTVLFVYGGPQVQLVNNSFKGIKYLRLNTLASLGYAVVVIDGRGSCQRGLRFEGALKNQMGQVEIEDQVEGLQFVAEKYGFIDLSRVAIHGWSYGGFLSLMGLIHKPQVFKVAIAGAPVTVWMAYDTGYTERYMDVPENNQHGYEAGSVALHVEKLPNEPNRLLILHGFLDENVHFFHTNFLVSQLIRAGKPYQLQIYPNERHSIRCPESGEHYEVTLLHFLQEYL

Prolyl endopeptidase = target: T1, Prolyl endopeptidase (Homo sapiens, UniProt P48147); assay: Inhibition of PREP (unknown origin) using N-succinyl-Gly-Pro-AMC as substrate preincubated for 15 mins followed by substrate addition and measured after 15 mins
T1 sequence (P48147 whole entry): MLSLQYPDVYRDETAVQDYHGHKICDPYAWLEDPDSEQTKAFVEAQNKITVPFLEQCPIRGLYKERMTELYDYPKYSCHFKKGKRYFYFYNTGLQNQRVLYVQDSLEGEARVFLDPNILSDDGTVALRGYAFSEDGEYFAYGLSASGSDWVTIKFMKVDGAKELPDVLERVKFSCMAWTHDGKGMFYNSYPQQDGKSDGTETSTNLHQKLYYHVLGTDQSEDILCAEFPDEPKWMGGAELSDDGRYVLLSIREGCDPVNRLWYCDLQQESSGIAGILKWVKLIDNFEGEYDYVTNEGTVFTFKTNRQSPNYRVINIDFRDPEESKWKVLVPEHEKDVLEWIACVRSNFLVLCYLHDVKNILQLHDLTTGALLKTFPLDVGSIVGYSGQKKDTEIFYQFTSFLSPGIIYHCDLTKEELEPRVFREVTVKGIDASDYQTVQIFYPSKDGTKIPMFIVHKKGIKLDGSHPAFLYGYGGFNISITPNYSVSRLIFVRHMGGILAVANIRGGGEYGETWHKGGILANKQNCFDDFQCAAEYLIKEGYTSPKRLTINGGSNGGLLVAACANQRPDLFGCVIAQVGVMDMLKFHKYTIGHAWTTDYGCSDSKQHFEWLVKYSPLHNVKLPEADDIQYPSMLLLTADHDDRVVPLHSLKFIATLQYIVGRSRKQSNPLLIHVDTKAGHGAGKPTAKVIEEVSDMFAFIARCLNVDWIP

Dipeptidyl peptidase 2 = Dipeptidyl peptidase 2 (Homo sapiens, UniProt Q9UHL4); assay: Inhibition of DPP2 (unknown origin) using Lys-Ala-pNA as substrate preincubated for 15 mins followed by substrate addition and measured after 15 mins
Prolyl endopeptidase FAP = target: T2, Prolyl endopeptidase FAP (Homo sapiens, UniProt Q12884); assay: Inhibition of FAP (unknown origin) using Z-Gly-Pro-7-amino-4-methylcoumarine as fluorogenic substrate preincubated for 15 mins followed by substrate addition and measured after 15 mins
T2 sequence (Q12884 whole entry): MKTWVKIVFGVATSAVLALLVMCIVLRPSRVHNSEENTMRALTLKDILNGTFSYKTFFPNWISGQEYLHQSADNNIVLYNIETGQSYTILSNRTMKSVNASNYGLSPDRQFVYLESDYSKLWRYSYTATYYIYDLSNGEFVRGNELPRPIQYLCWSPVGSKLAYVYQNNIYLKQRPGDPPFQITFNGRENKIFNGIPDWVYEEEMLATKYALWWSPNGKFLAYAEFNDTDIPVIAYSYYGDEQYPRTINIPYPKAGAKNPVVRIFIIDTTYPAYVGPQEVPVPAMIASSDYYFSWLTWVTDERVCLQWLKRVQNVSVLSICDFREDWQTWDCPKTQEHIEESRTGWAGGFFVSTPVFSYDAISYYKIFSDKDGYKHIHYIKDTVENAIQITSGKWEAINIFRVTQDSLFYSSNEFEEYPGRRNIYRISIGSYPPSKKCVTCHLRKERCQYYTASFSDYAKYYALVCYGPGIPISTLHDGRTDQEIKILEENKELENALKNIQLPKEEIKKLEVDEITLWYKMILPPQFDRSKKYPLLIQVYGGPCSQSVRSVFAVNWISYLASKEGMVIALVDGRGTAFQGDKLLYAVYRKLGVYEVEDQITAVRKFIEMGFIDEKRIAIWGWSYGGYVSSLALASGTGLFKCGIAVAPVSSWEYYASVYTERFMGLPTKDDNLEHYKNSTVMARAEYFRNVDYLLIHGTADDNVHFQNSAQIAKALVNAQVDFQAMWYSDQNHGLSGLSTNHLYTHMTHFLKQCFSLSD

Dipeptidyl peptidase 8 = Dipeptidyl peptidase 8 (Homo sapiens, UniProt Q6V1X1); assay: Inhibition of DPP8 (unknown origin) using Ala-Pro-paranitroanilide as chromogenic substrate preincubated for 15 mins followed by substrate addition and measured after 15 mins
Sequence of Dipeptidyl peptidase 8 (Q6V1X1 whole entry): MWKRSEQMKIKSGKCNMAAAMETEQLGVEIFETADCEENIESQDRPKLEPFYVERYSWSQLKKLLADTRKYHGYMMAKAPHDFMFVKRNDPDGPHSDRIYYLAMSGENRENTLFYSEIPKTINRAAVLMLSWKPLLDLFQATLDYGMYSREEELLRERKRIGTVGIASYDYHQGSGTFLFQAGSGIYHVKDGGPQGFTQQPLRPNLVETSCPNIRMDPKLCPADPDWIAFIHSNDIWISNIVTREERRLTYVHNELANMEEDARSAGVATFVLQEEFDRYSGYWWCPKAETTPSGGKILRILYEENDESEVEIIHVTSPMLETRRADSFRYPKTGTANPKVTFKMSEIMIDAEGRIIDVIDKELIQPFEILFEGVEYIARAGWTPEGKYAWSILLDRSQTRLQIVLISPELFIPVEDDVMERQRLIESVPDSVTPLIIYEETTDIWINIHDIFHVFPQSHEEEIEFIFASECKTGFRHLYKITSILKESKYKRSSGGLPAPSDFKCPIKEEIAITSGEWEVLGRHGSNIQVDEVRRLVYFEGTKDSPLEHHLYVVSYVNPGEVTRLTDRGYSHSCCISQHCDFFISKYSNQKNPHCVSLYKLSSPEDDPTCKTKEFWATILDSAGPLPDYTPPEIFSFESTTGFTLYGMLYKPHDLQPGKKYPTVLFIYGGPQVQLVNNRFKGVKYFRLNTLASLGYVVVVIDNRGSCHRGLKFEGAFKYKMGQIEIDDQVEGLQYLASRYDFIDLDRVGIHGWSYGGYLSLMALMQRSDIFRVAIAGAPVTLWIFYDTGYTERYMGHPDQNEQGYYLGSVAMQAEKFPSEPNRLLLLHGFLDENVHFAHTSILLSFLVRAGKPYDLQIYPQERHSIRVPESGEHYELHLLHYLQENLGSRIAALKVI

[1] = Stability in CD1 mouse plasma assessed as compound remaining at 185 kBq measured upto 60 mins by radio-HPLC analysis; type: ADME, cell-free; conditions: read-out: Stability
Procedure, shortened: (§1)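 Radiotracer was incubated at 37 °C for up to 60 min in PBS (0.01 M, pH 7.4) or in mouse plasma. Samples were deproteinized with an equal volume of cold ACN and centrifuged. The supernatant was analyzed by radio-HPLC with 30 s fractions γ-counted to give the intact fraction. Triplicates.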

[2] = Drug uptake in intestine of female nude mouse harboring null mutation of CD1 antigen complex at 5.1 to 7.4 MBq, iv measured after 15 to 60 mins by gamma counter analysis; type: ADME, organism-based; conditions: in vivo, dose lower 5.1 MBq, time lower 15 min, dose upper 7.4 MBq, time upper 60 min
Procedure, shortened: (§2)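 Female CD1 nude mice, 6–8 weeks old (20–25 g), received the radiotracer through the lateral tail vein. At 15, 30 and 60 min p.i. (n = 3 per time point) blood was drawn by cardiac puncture and the animals were euthanized. Organs were excised, weighed and γ-counted. Uptake is expressed as %ID/g.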

[3] = Stability in female nude mouse harboring null mutation of CD1 antigen complex assessed as drug degradation at 5.1 to 7.4 MBq, iv measured at 60 mins by radio-HPLC analysis; type: ADME, organism-based; conditions: 1 h, dose 5.1-7.4 MBq
Procedure, shortened: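 Female CD1 nude mice received 5.1–7.4 MBq i.v. EDTA blood collected at 15, 30 and 60 min p.i. (n=3 per time point) was centrifuged to plasma, deproteinized with cold ACN and centrifuged. The supernatant was analyzed by radio-HPLC with 30 s fractions γ-counted to give the percent intact tracer.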

[4] = Drug uptake in tumor of female nude mouse harboring null mutation of CD1 antigen complex xenografted with human U-87 MG cells at 5 to 7.4 MBq, iv measured at 60 mins by PET/CT analysis; type: ADME, organism-based, Neoplasm; conditions: in vivo, 1 h, dose 5-7.4 MBq
Procedure, shortened: (§3)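 U-87MG xenografts (5×10^6 cells, subcutaneous flank) were grown in female CD1 nude mice to about 200 mm3. Dynamic whole-body PET over 60 min p.i. was followed by CT. Images were reconstructed with OSEM 3D and expressed as %ID/mL to give time-activity curves. For blocking, the FAP inhibitor (5 mg/kg) was given via the tail vein 30 min before the tracer; n=4.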

[5] = Ratio of drug level in tumor to muscle of female nude mouse harboring null mutation of CD1 antigen complex xenografted with human U-87 MG cells at 5 to 7.4 MBq, iv measured at 60 mins postinjection by gamma counter analysis; type: ADME, organism-based; conditions: in vivo, 1 h, dose 5-7.4 MBq
Procedure, shortened: (§4)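 Subcutaneous U-87MG xenografts (5×10^6 cells in DPBS, hind flank) were grown in female CD1 nude mice to about 200 mm3. After tail-vein radiotracer injection and a 60 min dynamic PET scan, tissues were harvested at 60 min p.i. and γ-counted (%ID/g). Tumor-to-tissue ratios are means ± SD of individual ratios, n=4 per tracer.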

[6] = Ratio of drug level in tumor to liver of female nude mouse harboring null mutation of CD1 antigen complex xenografted with human U-87 MG cells at 5 to 7.4 MBq, iv measured at 60 mins postinjection by gamma counter analysis; type: ADME, organism-based; conditions: in vivo, 1 h, dose 5-7.4 MBq; procedure, shortened: as §4
[7] = Drug uptake in tumor of female nude mouse harboring null mutation of CD1 antigen complex xenografted with human HT-29 cells with decreased FAP positive tumor area at 5 to 7.4 MBq, iv measured after 60 mins by immunohistochemistry analysis; type: ADME, organism-based, Neoplasm; conditions: in vivo, 1 h, dose 5-7.4 MBq
[8] = Drug uptake in bone structures of female nude mouse harboring null mutation of CD1 antigen complex xenografted with human U-87 MG cells at 5 to 7.4 MBq, iv measured after 60 mins by gamma counter analysis; type: ADME, organism-based, Bone element; conditions: in vivo, 1 h, dose 5-7.4 MBq
[9] = Stability in PBS assessed as drug degradation at 185 kBq measured upto 60 mins by radio-HPLC analysis; type: physicochemical; conditions: buffer, 1 h; procedure, shortened: as §1
[10] = Ratio of drug level in tumor to blood of female nude mouse harboring null mutation of CD1 antigen complex xenografted with human U-87 MG cells at 5 to 7.4 MBq, iv measured at 60 mins postinjection by gamma counter analysis; type: ADME, organism-based; conditions: tumour, 1 h, dose 5-7.4 MBq; procedure, shortened: as §4
[11] = Drug uptake in kidney of female nude mouse harboring null mutation of CD1 antigen complex assessed as increase in renal excretion at 5.1 to 7.4 MBq, iv measured after 15 to 60 mins by gamma counter analysis; type: ADME, organism-based; conditions: in vivo, dose lower 5.1 MBq, time lower 15 min, dose upper 7.4 MBq, time upper 60 min; procedure, shortened: as §2
[12] = Drug uptake in urinary bladder of female nude mouse harboring null mutation of CD1 antigen complex assessed as increase in renal excretion at 5.1 to 7.4 MBq, iv measured after 15 to 60 mins by gamma counter analysis; type: ADME, organism-based; conditions: in vivo, dose lower 5.1 MBq, time lower 15 min, dose upper 7.4 MBq, time upper 60 min; procedure, shortened: as §2
[13] = Drug uptake in skull of female nude mouse harboring null mutation of CD1 antigen complex xenografted with human U-87 MG cells at 5 to 7.4 MBq, iv measured after 60 mins by gamma counter analysis; type: ADME, organism-based; conditions: in vivo, 1 h, dose 5-7.4 MBq
[14] = Octanol/water partition coefficient, logD of compound at 74 kBq incubated for 2 mins by gamma counter method; type: physicochemical
Procedure, shortened: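 Octanol and PBS phases were mixed and vortexed for 2 min, then centrifuged at 3,000 rpm for 10 min. Aliquots of 0.5 mL from each phase were γ-counted and corrected for mass and density. LogD was taken as log10 of the octanol/PBS radioactivity ratio.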

[15] = Ratio of drug level in tumor to small intestine of female nude mouse harboring null mutation of CD1 antigen complex xenografted with human U-87 MG cells at 5 to 7.4 MBq, iv measured at 60 mins postinjection by gamma counter analysis; type: ADME, organism-based; conditions: in vivo, 1 h, dose 5-7.4 MBq; procedure, shortened: as §4
[16] = Drug uptake in tumor of female nude mouse harboring null mutation of CD1 antigen complex xenografted with human U-87 MG cells with increased FAP positive tumor area at 5 to 7.4 MBq, iv measured after 60 mins by immunohistochemistry analysis; type: ADME, organism-based, Neoplasm; conditions: in vivo, 1 h, dose 5-7.4 MBq
[17] = Stability in PBS assessed as compound remaining at 185 kBq measured upto 60 mins by radio-HPLC analysis; type: physicochemical; conditions: read-out: Stability; procedure, shortened: as §1
[18] = Drug uptake in liver of female nude mouse harboring null mutation of CD1 antigen complex at 5.1 to 7.4 MBq, iv measured after 15 to 60 mins by gamma counter analysis; type: ADME, organism-based; conditions: in vivo, dose lower 5.1 MBq, time lower 15 min, dose upper 7.4 MBq, time upper 60 min; procedure, shortened: as §2
[19] = Stability in CD1 mouse plasma assessed as drug degradation at 185 kBq measured upto 60 mins by radio-HPLC analysis; type: ADME, cell-free; conditions: 1 h; procedure, shortened: as §1
[20] = Drug uptake in tumor of female nude mouse harboring null mutation of CD1 antigen complex xenografted with human U-87 MG cells at 5 to 7.4 MBq, iv pretreated with (S)-N-(2-(2-cyano-4,4-difluoropyrrolidin-1-yl)-2-oxoethyl)quinoline-4-carboxamide for 30 mins followed by radioligand addition and measured measured after 60 mins by PET/CT analysis; type: ADME, organism-based, Neoplasm; conditions: in vivo, 1 h, dose 5-7.4 MBq; procedure, shortened: as §3

Sequence of Dipeptidyl peptidase 4 (P27487 whole entry): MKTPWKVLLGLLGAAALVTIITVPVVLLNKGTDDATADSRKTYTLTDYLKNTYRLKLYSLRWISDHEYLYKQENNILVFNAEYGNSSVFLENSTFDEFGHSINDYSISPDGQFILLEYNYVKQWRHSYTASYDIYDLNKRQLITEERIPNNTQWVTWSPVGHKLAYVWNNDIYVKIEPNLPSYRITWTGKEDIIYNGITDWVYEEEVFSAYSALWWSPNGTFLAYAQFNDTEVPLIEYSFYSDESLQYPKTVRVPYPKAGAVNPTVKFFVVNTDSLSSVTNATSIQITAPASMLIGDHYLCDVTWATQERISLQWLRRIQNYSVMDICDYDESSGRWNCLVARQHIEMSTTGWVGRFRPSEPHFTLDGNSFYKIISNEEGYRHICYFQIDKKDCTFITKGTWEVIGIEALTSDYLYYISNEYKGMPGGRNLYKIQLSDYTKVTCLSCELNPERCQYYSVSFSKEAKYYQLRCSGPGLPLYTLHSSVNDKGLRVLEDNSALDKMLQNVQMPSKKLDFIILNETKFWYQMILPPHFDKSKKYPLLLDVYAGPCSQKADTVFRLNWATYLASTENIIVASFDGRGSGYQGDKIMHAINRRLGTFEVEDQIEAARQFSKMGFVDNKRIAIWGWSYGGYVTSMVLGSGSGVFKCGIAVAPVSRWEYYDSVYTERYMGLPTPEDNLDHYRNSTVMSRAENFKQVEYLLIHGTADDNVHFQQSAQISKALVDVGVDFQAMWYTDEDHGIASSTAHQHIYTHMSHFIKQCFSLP

IC50 (Dipeptidyl peptidase 4): > 10 µM | IC50 (Dipeptidyl peptidase 9): 1.6 µM | IC50 (Prolyl endopeptidase): > 10 µM | IC50 (Dipeptidyl peptidase 2): > 10 µM | IC50 (Prolyl endopeptidase FAP): 0.0014 µM | IC50 (Dipeptidyl peptidase 8): 5.8 µM
Structure (SMILES): COC(CF)COc1ccc2nccc(C(=O)NCC(=O)N3CC(F)(F)C[C@H]3C#N)c2c1 (stereo partly drawn)

remaining at 1 h, 185 kBq [1]: > 70% | Drug uptake [2]: Active | Stability [3]: Unstable | Drug uptake [4]: < 3 %ID/ml | Ratio [5]: 3.6 | Ratio [6]: 2.37 | Drug uptake [7]: Not Active | Drug uptake [8]: Active | Stability [9]: Stable | Ratio [10]: 6.58 | Drug uptake [11]: Active | Drug uptake [12]: Active | Drug uptake [13]: Active | logD at 2 min [14]: 0.18 | Ratio [15]: 0.16 | Drug uptake [16]: Active | remaining at 1 h, 185 kBq [17]: > 70% | Drug uptake [18]: Active | Stability [19]: Stable | Drug uptake [20]: Not Active
Structure (SMILES): N#C[C@@H]1CC(F)(F)CN1C(=O)CNC(=O)c1ccnc2ccc(OCC(O)C[18F])cc12 (stereo partly drawn)

IC50 (Dipeptidyl peptidase 2): > 10 µM
Structure (SMILES): C[N+](C)(CF)CCCOc1ccc2nccc(C(=O)NCC(=O)N3CC(F)(F)C[C@H]3C#N)c2c1

IC50 (Dipeptidyl peptidase 4): > 10 µM | IC50 (Dipeptidyl peptidase 9): > 10 µM | IC50 (Prolyl endopeptidase): > 10 µM | IC50 (Dipeptidyl peptidase 2): > 10 µM | IC50 (Prolyl endopeptidase FAP): 0.00437 µM | IC50 (Dipeptidyl peptidase 8): > 10 µM
Structure (SMILES): N#C[C@@H]1CC(F)(F)CN1C(=O)CNC(=O)c1ccnc2ccc(OCC(O)CF)cc12 (stereo partly drawn)
